# System: DLD-1
# Test: Cytotoxicity against human DLD1 cells
# Assay type: functional
# Conditions: not given
row,Structure (SMILES),GI50 [nM]
1,COc1cc(/C=C/C(=O)CC(=O)/C=C/c2ccc(O)c(OC)c2)ccc1O [CURCUMIN],8000
2,COc1ccc(/C=C/C(=O)/C=C/c2ccc(OC)c(OC)c2)cc1OC,2000
3,O=C(/C=C/c1ccc2c(c1)OCO2)/C=C/c1ccc2c(c1)OCO2,> 50000

# System: HCT-116
# Test: Growth inhibition of human HCT116 cells after 48 hrs by MTS assay
# Assay type: functional
# Conditions: HCT-116, 48 h
# Outline: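 Vehicle controls received 1% DMSO alone. Growth in treated wells was expressed as a percentage of this control and plotted against concentration, and the mean growth-inhibitory concentration (GI50) was read from the curve.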
row,GI50 [nM],Structure (SMILES)
1,9100,COc1cccc(/C=C/C(=O)/C=C/c2cccc(OC)c2)c1
2,7000,COc1ccc(/C=C/C(=O)c2ccc(OC)c(OC)c2)cc1OC
3,800,COc1ccc(/C=C/C(=O)/C=C/c2ccc(OC)c(O)c2)cc1O
4,17000,COc1cc(/C=C/C(=O)/C=C/c2cccc(Cl)c2)cc(OC)c1OC
5,2000,COc1ccc(/C=C/C(=O)/C=C(O)/C=C/c2ccc(OC)c(OC)c2)cc1OC
6,800,COCOc1ccc(/C=C/C(=O)/C=C/c2ccc(OCOC)c(OCOC)c2)cc1OCOC
7,4400,COc1cc(/C=C/C(=O)/C=C/c2ccccc2)cc(OC)c1OC
8,7000,COC(=O)COc1c(OC)cc(/C=C/C(=O)/C=C/c2cc(OC)c(OC)c(OC)c2)cc1OC
9,1500,COc1ccc(/C=C/C(=O)/C=C/c2ccc(OC)c(OC)c2)cc1O
10,700,COc1cc(/C=C/C(=O)/C=C/c2ccc(OC)c(OC)c2)ccc1O
11,1500,O=C(/C=C/c1cc(O)cc(O)c1)/C=C/c1cc(O)cc(O)c1
12,400,COc1ccc(/C=C/C(=O)/C=C/c2cc(OC)c(OC)c(OC)c2)cc1OC
13,1800,C#CCOc1c(OC)cc(/C=C/C(=O)/C=C/c2cc(OC)c(OC)c(OC)c2)cc1OC
14,> 50000,C=C1CC2CC(C1)/C(=C\c1ccc(OC)c(OC)c1)C(=O)/C2=C/c1ccc(OC)c(OC)c1
15,2400,COc1cc(/C=C/C(=O)/C=C/c2cccc(OS(=O)(=O)C(F)(F)F)c2)cc(OC)c1OC
16,15000,COc1cc(/C=C/C(=O)/C=C/c2cc(OC)c(OCc3cn(CCCCCCCCCOC(=O)CCC4=[N+]5C(=Cc6c(C)cc(C)n6[B-]5(F)F)C=C4)nn3)c(OC)c2)cc(OC)c1OC
17,7600,COc1cc(/C=C/C(=O)/C=C/c2cccc(OC(=O)C34CC5CC(CC(C5)C3)C4)c2)cc(OC)c1OC
18,6900,COc1cccc(/C=C/C(=O)/C=C/c2cc(OC)c(OC)c(OC)c2)c1
19,> 50000,COc1cc(OC)c(OC)c(OC)c1/C=C/C(=O)/C=C/c1c(OC)cc(OC)c(OC)c1OC
20,9700,COc1cc(/C=C/C(=O)/C=C/c2cc(OC)c(OCCN=[N+]=[N-])c(OC)c2)cc(OC)c1OC
21,9000,COc1ccc(/C=C/C(=O)/C=C/c2ccc(OC)cc2)cc1
22,300,COCOc1c(OC)cc(/C=C/C(=O)/C=C/c2cc(OC)c(OCOC)c(OC)c2)cc1OC

row,GI50 [nM],Structure (SMILES)
1,900,COc1cc(/C=C/C(=O)/C=C/c2cccc(O)c2)cc(OC)c1OC
2,> 50000,COc1ccc(/C=C/C(=O)/C=C/c2ccc(OC)cc2OC)c(OC)c1
3,800,COc1cc(/C=C/C(=O)/C=C/c2cc(OC)c(OC)c(OC)c2)cc(OC)c1O
4,22000,CCCSC(CC(=O)/C=C/c1ccc(OC)c(OC)c1)c1ccc(OC)c(OC)c1 (configuration not stated)
5,800,COc1cc(/C=C/C(=O)/C=C/c2cc(OC)c(OCc3cn(CCCCCCCCCO)nn3)c(OC)c2)cc(OC)c1OC
6,> 50000,COc1ccc(/C=C2\CCC/C(=C\c3ccc(OC)c(OC)c3)C2=O)cc1OC
7,8100,COc1cc(/C=C/C(=O)/C=C/c2cccc(C#Cc3ccccc3)c2)cc(OC)c1OC
8,2000,COc1cc(OC)c(OC)cc1/C=C/C(=O)/C=C/c1cc(OC)c(OC)cc1OC
9,800,COc1cc(/C=C/C(=O)/C=C/c2cc(OC)c(O)c(OC)c2)cc(OC)c1O
10,38000,COc1cc(/C=C/C(=O)/C=C/c2cc(OC)c(OCC(=O)O)c(OC)c2)cc(OC)c1OC
11,1500,CCOC(C)Oc1c(OC)cc(/C=C/C(=O)/C=C/c2cc(OC)c(OC)c(OC)c2)cc1OC (configuration not stated)
12,1500,COc1ccc(/C=C/C(=O)/C=C/c2ccc(OC)c(OC)c2)cc1OC
13,3000,COc1ccc(/C=C/C(=O)/C=C/c2cc(OC)c(OC)c(OC)c2)cc1
14,800,COc1cc(/C=C/C(=O)/C=C/c2cc(OC)c(OCc3cn(CCCCCCCCCCNC(=O)OC(C)(C)C)nn3)c(OC)c2)cc(OC)c1OC
15,7600,COc1cc(/C=C/C(=O)/C=C/c2cc(OC)c(OCCN=[N+]=[N-])c(OC)c2)cc(OC)c1OCCN=[N+]=[N-]
16,> 50000,COc1ccc(CCC(=O)CCc2ccc(OC)c(OC)c2)cc1OC
17,2000,COc1cc(/C=C/C(=O)/C=C/c2cc(OC)cc(OC)c2)cc(OC)c1
18,8100,COc1ccc(OC)c(/C=C/C(=O)/C=C/c2cc(OC)ccc2OC)c1
19,4000,COc1ccccc1/C=C/C(=O)/C=C/c1ccccc1OC
20,1400,CCOC(C)Oc1cccc(/C=C/C(=O)/C=C/c2cc(OC)c(OC)c(OC)c2)c1 (configuration not stated)
21,500,COc1cc(/C=C/C(=O)/C=C/c2cc(OC)c(OCCO)c(OC)c2)cc(OC)c1OCCO
22,2600,COc1cc(/C=C/C(=O)/C=C/c2cc(OC)c(OCc3cn(CCCCCCCCCCOC(=O)CSCc4c(C)n5c(C)c(C)c(=O)n5c4=O)nn3)c(OC)c2)cc(OC)c1OC

row,GI50 [nM],Structure (SMILES)
1,4000,COCOc1cccc(/C=C/C(=O)/C=C/c2cc(OC)c(OC)c(OC)c2)c1
2,1300,COc1cccc(/C=C/C(=O)/C=C/c2cccc(OC)c2OC)c1OC
3,2400,C#CCOc1c(OC)cc(/C=C/C(=O)/C=C/c2cc(OC)c(OCOC)c(OC)c2)cc1OC
4,3500,COc1ccc(/C=C/C(=O)/C=C/c2ccc(OC)c(OC)c2OC)c(OC)c1OC
5,4000,COc1ccc(/C=C/C(=O)/C=C/c2ccc(OC)c(OC)c2)cc1
6,2300,COc1ccc(OC)c(OC)c1/C=C/C(=O)/C=C/c1c(OC)ccc(OC)c1OC
7,> 50000,COc1ccc(CCC(O)CCc2ccc(OC)c(OC)c2)cc1OC
8,3300,COc1cc(OC)c(OC)cc1/C=C/C(=O)/C=C/c1cc(OC)c(OC)c(OC)c1
9,9000,COc1cccc(OC)c1/C=C/C(=O)/C=C/c1c(OC)cccc1OC
10,> 50000,COc1ccc(/C=C/C(=O)CCc2ccc(OC)c(OC)c2)cc1OC
11,8500,COc1cc(/C=C/C(=O)/C=C/c2cccc(OC(c3ccccc3)(c3ccccc3)c3ccccc3)c2)cc(OC)c1OC
12,300,COc1cc(/C=C/C(=O)/C=C/c2cc(OC)c(OC)c(OC)c2)cc(OC)c1OC
13,> 50000,COc1ccc(/C=C/C(/C=C/c2ccc(OC)c(OC)c2)=NO)cc1OC
14,1700,COc1cc(/C=C/C(=O)/C=C/c2cc(OC)c(OCCO)c(OC)c2)cc(OC)c1OC
15,2300,COc1cc(OC)c(/C=C/C(=O)/C=C/c2c(OC)cc(OC)cc2OC)c(OC)c1
16,1900,COc1cc(/C=C/C(=O)/C=C/c2ccc(OC)c(OC)c2OC)cc(OC)c1OC
17,> 50000,CCCCCCCCCCCCCCOc1cccc(/C=C/C(=O)/C=C/c2cc(OC)c(OC)c(OC)c2)c1
18,300,COc1cc(/C=C/C(=O)/C=C/c2cc(OC)c(OCc3cn(Cc4ccc(OC5CCCCO5)cc4)nn3)c(OC)c2)cc(OC)c1OC (configuration not stated)
19,15000,COc1cc(/C=C/C(=O)/C=C/c2ccc(O)c(OC)c2)ccc1O
20,300,C#CCOc1c(OC)cc(/C=C/C(=O)/C=C/c2cc(OC)c(OCC#C)c(OC)c2)cc1OC

# — ChEMBL document CHEMBL1159128, “Structure-activity relationship of C5-curcuminoids and synthesis of their molecular probes thereof” (2010)
